From PubChem BioAssay
Sampled rows, rich in hits. Any-hit rate of the full collection: about 1.5%.
TPT1 inh: blocks Candida albicans tRNA 2'-phosphotransferase; actives 0.81% (n = 300,000); recombinant caTPT1, FP RNA substrate dephosphorylation; AID 1962; inhibition, % at 5 µM;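 active = inhibition above the mean of all tested compounds plus 3 SD, set per screening campaign, cut at about 24% in these data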;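 note: plate controls were DMSO alone for no effect and ferristatin control at 100 nM for full effect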
Rpn11 block: blocks the human proteasome subunit Rpn11 | human 26S proteasome, Ub4-pepOG fluorescence polarization; 20S core pre-blocked with epoxomicin | inhibition, % at 20 µM | actives 0.59% (n = 360,000);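 active = inhibition at 20 µM, scaled to each plate's controls, above about 33%, limit read from the data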
CSN deneddyl inh: CSN deneddylation inhibition; actives 0.38% (n = 360,000); Purified CSN, SCF-Nedd8-OG deneddylation, fluorescence polarization; Q92905; inhibition, % at 12.5 µM;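 active = pattern-corrected inhibition above about 35%, with an unprinted fluorescence ratio check between 0.5 and 1.5, limit read from the data, passing the limit was not always enough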;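 note: 0% = enzyme with substrate and 100% = substrate without enzyme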
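assay system = purified human Csn5 enzyme expressed in HEK293T cells | amount = 0.24 nM enzyme | buffer or medium = Tris/NaCl/DTT buffer, pH 7.5 | reagent = 10 nM SCFSkp2-Nedd8OG | compound = one concentration, 12.5 µM, 0.25% DMSO | times = 90 min reaction at room temperature | signal = FP | read-out basis = % inhibition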
HNF4A DNA FP: change in binding of human HNF4 alpha to DNA | P41235 | HNF4a-FITC DNA binding, fluorescence polarization, 1 h | activity change, % at 10 µM | actives 0.3% (n = 360,000); in the data active = activity change above about 30%, passing the limit was not always enough
Target sequence (P41235 whole entry, looked up): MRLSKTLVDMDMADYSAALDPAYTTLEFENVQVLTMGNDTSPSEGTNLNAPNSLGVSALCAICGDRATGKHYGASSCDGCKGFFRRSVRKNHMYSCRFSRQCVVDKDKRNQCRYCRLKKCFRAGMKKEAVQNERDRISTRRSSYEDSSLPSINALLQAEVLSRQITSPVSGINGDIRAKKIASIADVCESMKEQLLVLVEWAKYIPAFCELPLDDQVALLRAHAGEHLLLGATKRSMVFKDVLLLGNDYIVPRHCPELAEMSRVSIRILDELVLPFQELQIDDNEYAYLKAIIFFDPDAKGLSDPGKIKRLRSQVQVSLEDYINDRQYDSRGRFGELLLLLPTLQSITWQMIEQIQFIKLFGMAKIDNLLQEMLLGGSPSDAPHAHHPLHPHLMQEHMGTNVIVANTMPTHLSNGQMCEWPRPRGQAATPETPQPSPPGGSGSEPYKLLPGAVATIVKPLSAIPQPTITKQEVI
Rpn11 inh conf: Rpn11 inhibition confirmation, single concentration | inhibition, % at 20 µM | shares compounds with Rpn11 block | purified human 26S proteasome, Ub4-pepOG fluorescence polarization; proteasome pretreated with epoxomicin | AID 602318 | actives 29% (n = 1,900)
MMP-2 counter: blocks human MMP-2, flagging nonselective RPN11 hits; recombinant MMP-2, FRET peptide cleavage fluorescence; inhibition, % at 20 µM; shares compounds with Rpn11 block; actives 4% (n = 1,900); AID 602330;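 note: human MMP-2 activated beforehand with APMA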
Thrombin FP: thrombin (bovine) inhibition counter-screen. shares compounds with Rpn11 block. bovine thrombin cleavage of Ub4-pepOG, fluorescence polarization. inhibition, % at 20 µM. actives 13% (n = 1,900);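 active = mean inhibition at least 40% at 20 µM, or signal 3 deviations below plate average, so some actives read negative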;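 note: plate controls were thrombin with DMSO for no effect and buffer wells lacking thrombin for full effect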
* = called active by the depositor; nt = no result shown; + = active, no number. Cut-off read from the data, not from the text of the source, unless noted: active = inhibition above about 40%; inactive = the rest.

SMILES | TPT1 inh | Rpn11 block | CSN deneddyl inh | HNF4A DNA FP | Rpn11 inh conf | MMP-2 counter | Thrombin FP
Cc1cccc(NC(=O)C2CCN(C(=O)N3CCOc4ccccc43)CC2)c1C | -2 | 3 | 4 | 1 | nt | nt | nt
COc1ccc(-c2cc(C(=O)Nc3ccc(Br)cc3)no2)cc1 | -3 | 59* | 5 | 3 | -27 | -43 | -20
CCOC(=O)/C=c1\s/c(=C\c2ccc(C(F)(F)F)cc2)c(=O)n1CC(=O)NCc1ccco1 | 23 | 49* | 12 | 10 | 36 | -29 | 38
CCc1ccc(-n2c(O)c(C=NCCN(CC)CC)c(=O)[nH]c2=O)cc1 | nt | 75* | 35* | 14 | 38 | -38 | 20
O=C(O)c1ccc(CNC(=O)c2ccc3c(c2)OCCO3)cc1 | -4 | 1 | 3 | 5 | nt | nt | nt
COc1ccc(C(=O)c2sc3nc(C)cc(-c4cccs4)c3c2N)cc1 | nt | 30 | 10 | 30 | nt | nt | nt
CN1CCN(S(=O)(=O)c2ccc3c(c2)oc(=O)n3C)CC1 | 23 | 61* | 11 | 10 | 18 | -33 | 11
Cc1ccc(-n2c(=O)c3cc4c(=O)n(-c5ccc(C)c(C)c5)c(=O)c4c(C(=O)c4ccc(C(=O)O)cc4)c3c2=O)cc1C | -1 | 109* | 84* | -58 | 4 | 11 | 39
Nn1c(SCC(=O)Nc2ccc(F)cc2F)nnc1C1CCCCC1 | -1 | 1 | 3 | 5 | nt | nt | nt
Clc1ccc(C2Nc3ccccc3-n3cccc32)cc1 (centres undefined) | 3 | 54* | 2 | 4 | 13 | 9 | -9
COc1ccc(N2C(=O)CCC(C(=O)NCc3ccccn3)C2c2ccc(OC)c(OC)c2)cc1 (centres undefined) | -1 | -2 | 2 | 2 | nt | nt | nt
CC(C)(C)N/C=C(\C#N)S(=O)(=O)c1ccc(Br)cc1 | 0 | 3 | 0 | 4 | nt | nt | nt
CCCCN(C(=O)C1CCN(C(=O)c2ccccc2C)CC1)c1c(N)n(CC(C)C)c(=O)[nH]c1=O | nt | 2 | 5 | 1 | nt | nt | nt
c1ccc(OCCn2c(-c3ccco3)nc3ccccc32)cc1 | 10 | 49* | 9 | 10 | -5 | -13 | -14
COc1ccc(Cc2c(-c3ccc(C)cc3)nc3ccc(Cl)cn23)c(C)c1 | nt | 44* | 9 | 18 | 52* | 24 | 37
CCOC(=O)c1ccc(S(=O)(=O)N2CCC(C(=O)NCC3CCCCC3)CC2)cc1 | nt | 2 | -5 | -2 | nt | nt | nt
Cc1nc2ccccc2n1-c1ccccc1 | -1 | 4 | 1 | 0 | nt | nt | nt
O=C1CSC(=S)N1N=Cc1ccc(Cl)s1 | nt | 59* | 13 | 36 | 41* | 31 | 37
CC(=O)N1CCN(S(=O)(=O)c2cccc(C(=O)NCCC3=CCCCC3)c2)CC1 | -2 | -1 | 2 | 0 | nt | nt | nt
OCC[C@@H]1C[C@H](O)[C@@H](O)[C@@]2(OCCc3cc(Cl)ccc32)O1 | nt | 3 | 7 | -1 | nt | nt | nt
CN(C)CCCNc1nc2cc(-c3ccsc3)sc2c(=O)n1C | nt | 1 | 0 | 4 | nt | nt | nt
COc1ccc(NC(=O)c2cccc3c(-c4cccnc4)coc23)cc1 | nt | 63* | 6 | -5 | 42* | -126 | 4
CN(C)c1ccc(N=Cc2nc(-c3ccccc3)oc2OC(=O)c2ccccc2)cc1 | 6 | 48* | -4 | 2 | 49* | 0 | +
O=[N+]([O-])c1ccc(NN=Cc2ccc(O)cc2)nc1 | nt | -22 | 5 | 2 | nt | nt | nt
O=C(Nc1nnc(Cc2c[nH]c3ccccc23)s1)c1ccc(Cl)cc1Cl | 20 | 42* | -5 | 16 | 29 | 0 | 10
SMILES | TPT1 inh | Rpn11 block | CSN deneddyl inh | HNF4A DNA FP | Rpn11 inh conf | MMP-2 counter | Thrombin FP
O=C(N/N=C/c1ccccc1)c1ccc(CN2C(=O)c3cccc4cccc2c34)cc1 | -5 | + | 8 | -7 | 199* | -12 | -1
Cc1cc(NC(=O)CCCSc2nc(-c3ccco3)cc(C(F)(F)F)n2)no1 | 0 | -3 | -2 | 3 | nt | nt | nt
COc1cc(OC)cc(C(=O)OCC(=O)Nc2ccc(N3CCCCC3)cc2)c1 | 8 | 1 | 4 | 4 | nt | nt | nt
Cc1ccc(S(=O)(=O)N2CCOCC2)cc1NC(=O)COc1ccccc1Cc1ccccc1 | nt | 6 | -2 | 6 | nt | nt | nt
CCCNC(=O)C1(C)CCCN(Cc2ccc(Oc3ccccc3)cc2)C1 (centres undefined) | nt | -2 | -2 | 3 | nt | nt | nt
COc1ccc(NC(=O)CC(=O)Nc2ccc(OC)cc2OC)c(OC)c1 | -1 | 129* | 3 | 3 | 1 | -15 | -17
Cc1nc(-c2ccc(C(=O)Nc3ccc(F)cc3)cc2)cs1 | 0 | 61* | 6 | 5 | 24 | -11 | -8
O=C(CCOc1ccccc1)Nc1ccccc1[N+](=O)[O-] | -5 | 34* | -6 | 13 | -14 | 14 | -13
Cc1cc(OC(=O)c2cc(C(F)(F)F)cc(C(F)(F)F)c2)c([N+](=O)[O-])c(=O)[nH]1 | -5 | -3 | 2 | -1 | nt | nt | nt
Cc1cnc(NC(=O)c2cc3ccccc3o2)s1 | -1 | -2 | 1 | 2 | nt | nt | nt
Cc1cccc(Nc2nn3c(=O)c4ccccc4nc3s2)c1 | 1 | 126* | 31 | 75* | 46* | 37 | -19
CCCNC(=O)C1(C)CCN(C(=O)c2oc3ccccc3c2C)C1 (centres undefined) | nt | -3 | 4 | 0 | nt | nt | nt
COc1ccc(C2C(C(=O)Nc3ccccc3OC)=C(C)Nc3ncnn32)cc1 (centres undefined) | 0 | 1 | 4 | 0 | nt | nt | nt
O=C(CCNC(=O)c1ccco1)NC(Cc1c[nH]c2ccccc12)C(=O)O (centres undefined) | nt | 3 | -4 | -4 | nt | nt | nt
COC(=O)CC(c1ccc(OC)c(OC)c1)c1ccc(OC)c(OC)c1 | 2 | -5 | -6 | 2 | nt | nt | nt
CN(C)C(CNC(=O)CCNC(=O)c1ccc(Cl)cc1)c1ccco1 (centres undefined) | 1 | 0 | 8 | -4 | nt | nt | nt
O=C(/C=C/c1cccs1)Nc1cccc(NC(=O)/C=C/c2cccs2)n1 | 8 | 45* | 6 | 12 | 56* | 18 | 41*
CCC(C)C(=O)Nc1nc(C)c(-c2csc(Nc3ccc(Cl)cc3)n2)s1 (centres undefined) | 9 | 39* | 11 | 6 | 20 | 14 | -6
NC1=NC[C@@H](CC2CCCCC2)N1CCc1cc(C(F)(F)F)cc(C(F)(F)F)c1 | nt | 72* | 3 | 9 | 9 | -6 | -22
N#C/C(=C\c1ccc(Cl)cc1)C(=O)Nc1cccnc1 | -2 | 91* | 0 | -11 | -8 | -34 | -7
Cc1ccc(-n2c(C)cc(/C=C3\SC(=O)NC3=O)c2C)cc1 | 2 | -2 | -3 | 5 | nt | nt | nt
